Compound activity: PubChem BioAssay, several laboratories
Beta2AR agonist – beta2AR agonists driving receptor internalization, primary screen, cell-based, FAP fluorogen, flow cytometry; response, % (no concentration beside the values); Am2.2-beta2AR cells; actives 0.43% (n = 340,000); Beta-2 adrenergic receptor (Homo sapiens), P07550; AID 504454, 2011;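 active means response above a set limit, near 3 SD of response in nonfluorescent compounds, cut at about 42% in these data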
Target sequence (P07550 whole entry, looked up): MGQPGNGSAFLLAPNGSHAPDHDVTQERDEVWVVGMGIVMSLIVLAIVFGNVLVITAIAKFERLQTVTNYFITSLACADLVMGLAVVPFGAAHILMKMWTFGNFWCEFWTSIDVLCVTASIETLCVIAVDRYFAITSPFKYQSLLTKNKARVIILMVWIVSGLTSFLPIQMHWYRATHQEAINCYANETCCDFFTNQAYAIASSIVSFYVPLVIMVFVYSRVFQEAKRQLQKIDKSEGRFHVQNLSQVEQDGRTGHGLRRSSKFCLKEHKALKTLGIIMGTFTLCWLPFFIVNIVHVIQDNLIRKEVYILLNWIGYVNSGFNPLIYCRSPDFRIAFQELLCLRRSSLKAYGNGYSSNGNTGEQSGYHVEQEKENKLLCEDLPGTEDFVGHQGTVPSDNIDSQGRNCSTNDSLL
CHOP UPR activ – activators of apoptotic CHOP UPR arm, primary screen, cell-based, CHO-CHOP luciferase reporter, luminescence, uHTS; AID 449763, 2010; actives 0.34% (n = 330,000); UPR activation; percent of tunicamycin response over DMSO baseline; activation, % at 10 µM;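 active means at 10 µM dose, activation of 40% or more, normalized to positive control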;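 further: 100% = tunicamycin at 10 µg/mL and 0% = DMSO alone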
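Test system: CHO-CHOP cells, stable luciferase reporter of PERK-eIF2a-CHOP signalling | Quantity: 500 CHO-CHOP cells per well | Buffer or medium: F12 plus 10% serum | Compound dosing: 10 µM single point, 0.5% DMSO | Schedule: 6 h compound treatment, 37 °C | Signal: Luciferase luminescence | Control set: Tunicamycin high control, DMSO low control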
UPR XBP1 act – activators of adaptive XBP1 UPR arm, primary screen, cell-based, CHO-XBP1 luciferase reporter, luminescence, uHTS; activation, % at 20 µM; IRE1-XBP1 UPR activation; percent of tunicamycin response, DMSO as zero; actives 0.33% (n = 330,000);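 active means versus positive control, 20 µM dose yields 30% or more activation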;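 further: 100% = tunicamycin at 10 µg/mL and 0% = DMSO only wells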
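Material: CHO-XBP1 cells stably carrying IRE1-XBP1-driven luciferase reporter | Medium: F12 with 10% serum | Compound dosing: 20 µM single concentration, DMSO 1% | Incubation: Overnight seeding at 37 °C, 6 h compound treatment at 37 °C | Detection: Steady-Glo luminescence read | Read-out basis: % activation of reporter signal versus tunicamycin and DMSO controls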
CHOP inhibitor – inhibitors of CHOP promoter induction, primary screen, cell-based, unfolded protein response, luciferase reporter. AID 2732, 2010. actives 3.8% (n = 220,000). inhibition, % at 10 µM. CHO-K1 CHOP-promoter luciferase, tunicamycin-induced, 15-18 h;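 active means compounds that reduced the stress-induced luciferase reporter signal by more than about 70% of percent inhibition, limit read from the data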;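 further: 0% = tunicamycin plus vehicle and 100% = wells without tunicamycin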
VLA-4 inh – inhibition in human VLA-4 binding assay, primary screen, VLA-4 allosteric modulator project, MLPCN library, flow cytometry, VLA-4 expressing cells; Integrin alpha-4 (Homo sapiens), P13612; ligand binding flow cytometry; inhibition, % (about 7 µM as worked out from the volumes in the protocol); actives 0.2% (n = 330,000); in the data active means inhibition above about 50%
* hit, by the source's call. The sample as a whole holds a higher share of hits than the screen did.

For CCOC(=O)CCN(Cc1ccccc1)S(=O)(=O)c1csc(C(N)=O)c1 the results were Beta2AR agonist 15, CHOP UPR activ 2, UPR XBP1 act 1 and VLA-4 inh 5.
O=C(NC(c1ccc(Cl)cc1)c1c(O)ccc2ccccc12)c1ccccc1 (centres undefined) was read as Beta2AR agonist 33, CHOP inhibitor 85* and VLA-4 inh 10.
For COc1cc2[nH]c(=O)c(C(=O)NCc3ccccc3Cl)c(O)c2cc1OC the results were Beta2AR agonist 0, CHOP UPR activ -3, UPR XBP1 act -2 and VLA-4 inh 11.
Cc1cc(=O)oc2cc(OCC(=O)Nc3ccc(N4CCC(C)CC4)cc3)ccc12 was read as Beta2AR agonist 51*, CHOP UPR activ 0, UPR XBP1 act 0 and VLA-4 inh -1.
`CCc1c(C)sc(NC(=O)c2cc(-c3ccc(OC)c(OC)c3)on2)c1C#N` gave Beta2AR agonist -1, CHOP UPR activ -2, UPR XBP1 act -2, CHOP inhibitor 83* and VLA-4 inh 16.
`C=C(C)c1cccc(C(C)(C)NC(=O)Nc2ccc(Cl)cn2)c1` gave Beta2AR agonist -1, CHOP UPR activ 1, UPR XBP1 act -1, CHOP inhibitor 78* and VLA-4 inh 0.
Screening CCOC(=O)C1=C(CSc2nc3ccccc3s2)NC(=O)NC1c1cc(C)ccc1C (centres undefined) returned Beta2AR agonist -2, CHOP UPR activ -1, UPR XBP1 act -2, CHOP inhibitor 75* and VLA-4 inh -1.
Screening CC(C)C1Cc2c(sc(NC(=S)NC(=O)c3ccccc3)c2C#N)CO1 (centres undefined) returned Beta2AR agonist 2, CHOP UPR activ 0, UPR XBP1 act 1, CHOP inhibitor 83* and VLA-4 inh -8.
`COc1cc2nc(-c3ccccc3)nc(N3CCCC3)c2cc1OC` gave CHOP inhibitor 82*.
`COc1cccc(-c2nnc3n2N=C(C(C)(C)C)CS3)c1` gave Beta2AR agonist -9, CHOP UPR activ -5, UPR XBP1 act -2, CHOP inhibitor 75* and VLA-4 inh 3.
`CC1(C)COC(c2cccn2Cc2ccc(F)cc2Cl)=N1` gave Beta2AR agonist 27, CHOP UPR activ 1, UPR XBP1 act 0, CHOP inhibitor 85* and VLA-4 inh 7.
Screening Cc1cc(C)n(C(=O)/C=C/c2cccs2)n1 returned Beta2AR agonist -1, CHOP UPR activ 4, UPR XBP1 act 0, CHOP inhibitor 8 and VLA-4 inh -6.
`CC(=O)Nc1ccc(N=Cc2c(O)c3ccccc3oc2=O)cc1` gave Beta2AR agonist -4, CHOP UPR activ 17, UPR XBP1 act 14 and VLA-4 inh 25.
For CCc1cc2c(cc3c(=O)n(CC(=O)NCCCN4CCCCCC4)nc(CC)n32)s1 the results were Beta2AR agonist -2, CHOP UPR activ 0, UPR XBP1 act -1 and VLA-4 inh 8.
Cc1ccc(SC(c2ccccc2)C(Cn2cncn2)C(=O)c2ccccc2)cc1 (centres undefined) was read as Beta2AR agonist -1, CHOP UPR activ 0, UPR XBP1 act -4, CHOP inhibitor -11 and VLA-4 inh 9.
For O=C(O)C1OC(C(=O)O)C(C(=O)O)C1C(=O)O (centres undefined) the results were Beta2AR agonist 5.
OCCN=C1CCCc2c1[nH]c1ccc(Br)cc21 was read as Beta2AR agonist 34, CHOP UPR activ -1, UPR XBP1 act 2, CHOP inhibitor 72* and VLA-4 inh -5.
Screening O=C(Nc1ccc(F)cc1)c1nc[nH]c1C(=O)Nc1ccccc1[N+](=O)[O-] returned Beta2AR agonist 11, CHOP inhibitor 87* and VLA-4 inh 13.
Screening CC(=O)c1ccc(NC(=O)CN2C(=O)/C(=C/C=C/c3ccccc3)SC2=S)cc1 returned Beta2AR agonist 0, CHOP UPR activ 1, UPR XBP1 act 0, CHOP inhibitor 74* and VLA-4 inh 3.
`COc1ccc(-c2nc(-c3ccccc3)c(-c3cc([N+](=O)[O-])ccc3C)[nH]2)cc1O` gave Beta2AR agonist 4, CHOP UPR activ 15, UPR XBP1 act -7, CHOP inhibitor 74* and VLA-4 inh -4.
Cc1ccc(-n2c(C)cc(/C=c3/sc4nc5ccccc5n4c3=O)c2C)cc1 was read as CHOP UPR activ -9, UPR XBP1 act -14, CHOP inhibitor 85* and VLA-4 inh -4.
For Nc1nc(Nc2ccc(Cl)cc2Cl)nc(C(F)(F)F)n1 the results were Beta2AR agonist -1, CHOP UPR activ 3, UPR XBP1 act 3, CHOP inhibitor 75* and VLA-4 inh 7.
Screening CCn1c(/C=C/c2cccc([N+](=O)[O-])c2)nc2ccccc2c1=O returned Beta2AR agonist -6, CHOP UPR activ -1, UPR XBP1 act 0, CHOP inhibitor 9 and VLA-4 inh 16.
`O=C(/C=C/c1ccccc1)NC(=S)Nc1ccc2c3c(cccc13)CC2` gave Beta2AR agonist -2, CHOP UPR activ -2, UPR XBP1 act -6, CHOP inhibitor 75* and VLA-4 inh -4.
CCOc1ccc(NC(=O)c2c(OC)cccc2OC)cc1 was read as Beta2AR agonist -6, CHOP UPR activ 1, UPR XBP1 act -2, CHOP inhibitor 19 and VLA-4 inh 4.
CCOc1ccccc1C1C(C#N)=C(SCC(=O)OC)NC(=O)C1C(=O)OC (centres undefined) was read as Beta2AR agonist 3, CHOP UPR activ 3, UPR XBP1 act -1, CHOP inhibitor 80* and VLA-4 inh 7.
For O=C(O)c1ccc([N+](=O)[O-])cc1-c1cc([N+](=O)[O-])ccc1C(=O)O the results were Beta2AR agonist -4.
For Cc1cccc(N2CCN(C(=O)COc3cc(=O)n(C)c4ccccc34)CC2)c1C the results were Beta2AR agonist -7, CHOP UPR activ 0, UPR XBP1 act 0, CHOP inhibitor 25 and VLA-4 inh -12.
COc1cc(NC(=O)Cn2ncc(Cl)c(Cl)c2=O)c(C)cc1[N+](=O)[O-] was read as Beta2AR agonist 39 and CHOP inhibitor 109*.
`O=C(/C=C/c1ccccc1)C1C(=O)c2ccccc2C1=O` gave Beta2AR agonist 5, CHOP UPR activ 1, UPR XBP1 act -2, CHOP inhibitor 16 and VLA-4 inh -4.
